Compound activity (PubChem)
CHRM5 antagonist: antagonists of human muscarinic M5 receptor (CHRM5); inhibition, % at 3 µM; P08912; hit rate 0.59% among 360,000; CHO-hM5 cells, Fluo-8 calcium fluorescence, ACh EC80;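 active = inhibition above a per-plate cutoff, the mean of that plate's test compounds plus 3 SD, cut at about 27% in these data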;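 note: 0% = acetylcholine EC80 with DMSO and 100% = DMSO without agonist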
Target sequence (P08912 whole entry, looked up): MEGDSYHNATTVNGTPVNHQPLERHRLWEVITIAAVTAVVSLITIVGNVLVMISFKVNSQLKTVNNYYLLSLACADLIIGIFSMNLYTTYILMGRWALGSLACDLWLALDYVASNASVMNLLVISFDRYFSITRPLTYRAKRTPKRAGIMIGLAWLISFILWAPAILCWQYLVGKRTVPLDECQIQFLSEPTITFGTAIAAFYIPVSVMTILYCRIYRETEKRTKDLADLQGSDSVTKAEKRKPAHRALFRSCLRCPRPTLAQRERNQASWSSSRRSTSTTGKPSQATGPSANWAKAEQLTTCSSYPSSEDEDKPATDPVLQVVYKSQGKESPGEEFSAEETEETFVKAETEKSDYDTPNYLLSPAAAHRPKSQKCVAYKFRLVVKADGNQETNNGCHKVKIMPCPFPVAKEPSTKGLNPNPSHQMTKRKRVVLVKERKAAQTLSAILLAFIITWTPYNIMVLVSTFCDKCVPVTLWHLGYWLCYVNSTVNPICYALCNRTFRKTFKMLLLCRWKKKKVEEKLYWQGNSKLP
M4 ag: agonists of human muscarinic M4 receptor (CHRM4); activation, % at 3 µM; CHO-K1 hM4/Gqi5, Fluo-8 calcium fluorescence; vehicle 0%, full acetylcholine response 100%; hit rate 0.14% among 360,000; P08173;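 active = activation above the run mean over all test wells plus 3 SD, cut at about 32% in these data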;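 note: peak over basal fluorescence ratio per well then scaled between controls; 0% = DMSO wells and 100% = acetylcholine at EC100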
CHRM4 PAM: potentiates acetylcholine response at human M4 receptor | P08173 | CHO-K1 hM4/Gqi5, Fluo-8 calcium fluorescence, ACh EC20; 0% = ACh EC20, 100% = maximal ACh | activation, % at 3 µM | hit rate 0.4% among 360,000 | AID 624126;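 active = activation above its plate's cutoff, the mean activation of sample wells plus 3 SD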
M4 antag: CHRM4 antagonism in calcium assay; inhibition, % at 3 µM; hit rate 0.73% among 360,000; CHO-hM4 cells, ACh EC80, Fluo-8 calcium fluorescence; P08173;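 active = inhibition above its plate's cutoff, the mean inhibition of sample wells plus 3 SD, cut at about 27% in these data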;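 note: 0% = acetylcholine EC80 with DMSO and 100% = DMSO without agonist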
M5 ag: agonists of human muscarinic M5 receptor (CHRM5) | CHO-K1 hM5 cells, Fluo-8 calcium fluorescence; 0% DMSO wells, 100% maximal acetylcholine response | hit rate 0.19% among 360,000 | AID 624037 | activation, % at 3 µM;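 active = activation above the run's mean over test compounds plus 3 SD, cut at about 23% in these data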;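 note: signal is peak over basal fluorescence ratio across the kinetic read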
CHRM5 PAM: CHRM5 positive allosteric modulation | P08912 | CHO-K1 hM5, Fluo-8 calcium, ACh EC20 PAM; 0% = ACh EC20, 100% = ACh EC100 | AID 624038 | hit rate 0.3% among 360,000 | activation, % at 3 µM;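 active = activation above the run cutoff, the mean activation of all test compounds plus 3 SD, cut at about 18% in these data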
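Assay system: CHO-K1 hM5 cells. Also added: acetylcholine at EC20 concentration, added after compound. Dosing: 3 µM, single dose. Times: compound preincubation 140 s before EC20 acetylcholine addition. Signal: Fluo-8 calcium fluorescence. Measure: % activation relative to EC20 and EC100 ACh responses. Repeats: singlicate, one well per test compound.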
* hit, by the source's call. Most compounds without a hit are left out; they make up all but 1.8% or so of the library.

SMILES	CHRM5 antagonist	M4 ag	CHRM4 PAM	M4 antag	M5 ag	CHRM5 PAM
N#Cc1ccc(C(=O)N2CCCC(c3cc(C(=O)NCc4cccnc4)no3)C2)cc1 (stereo not given)	-11	3	3	-27	-1	2
Cc1ccc(NN2C(=O)C=C(c3ccc(Cl)cc3)C2=O)cc1	23	9	-14	70*	10	-3
COc1ccc(Nc2nc(OC)nc(OC)n2)cc1	5	1	0	2	-1	-2
O=C(CSc1ccc(-c2ccccn2)nn1)c1ccc(F)cc1	32*	4	12	7	4	28*
O=C1CC(=O)N(CCNc2ncc(C(F)(F)F)cc2Cl)C(=O)N1	2	0	4	2	3	-8
CN(C)CCN(Cc1cccs1)c1ccccn1	7	1	-17	27*	-1	-17
COCCC1CCCCN1C(=O)c1ccc2nc(Cc3ccccc3F)oc2c1 (stereo not given)	18	3	2	5	-3	-5
O=C(Nc1cc2c(cc1[N+](=O)[O-])OCCO2)c1cccnc1	6	1	3	-1	1	-2
C[C@@H]1CN([C@H](C)CO)C(=O)CCCn2nncc2CO[C@H]1CN(C)C(=O)NC1CCCCC1	-15	0	3	-7	1	2
Cc1cc(OCC(=O)Nc2ccc(CN3CCCCC3)cc2)ccc1Cl	19	36*	-21	18	2	-15
Cc1nn(CC(=O)Nc2ccc(C(=O)N3CCCC3)cc2)c(=O)c2ccccc12	19	-2	10	-8	3	39*
c1ccc(N2OCC3Cn4c(nc5ccccc54)C32)cc1 (stereo not given)	-13	2	24*	-1	4	6
CCOC(=O)c1ccc(NC(=O)c2ccc(C)c(S(=O)(=O)N3CCOCC3)c2)cc1	29*	18	-11	39*	4	-16
Cc1cc(C(=O)Nc2cc(Br)ccc2O)on1	2	1	1	8	0	-3
COc1ccc(CN2CCNC(=O)C2CC(=O)NC2CCCCCCC2)cc1OC (stereo not given)	8	2	-26	36*	-10	-6
O=C(NCc1cccc(Cl)c1)c1cc(COc2ccc3ncccc3c2)on1	22	17	-8	11	4	-23
O=C(c1ccccc1)N1CCN2C(=O)c3ccccc3C12c1ccc(Cl)cc1 (stereo not given)	6	1	-2	-5	-11	-14
Cc1ccc(N(Cc2cc3cccc(C)c3[nH]c2=O)S(=O)(=O)c2ccccc2)c(C)c1	28*	8	-5	9	-6	-12
O=C(CCn1ccc2cc(S(=O)(=O)N3CCCC3)ccc21)NCCc1ccccc1	29*	5	-2	6	1	26*
CC(C)C(=O)Nc1ccc2c(c1)nc(CCN1CCCCC1)n2C	7	0	-8	14	-4	0
CC(NC(=O)Nc1ccc([N+](=O)[O-])cc1)C(c1ccccc1)N1CCOCC1 (stereo not given)	3	76*	0	-4	31*	-8
O=C1CCCC2=C1C(c1cccc(O)c1)C1=C(N2)c2ccccc2C1=O (stereo not given)	-10	0	-8	-3	5	18*
O=C(O)c1ccccc1NS(=O)(=O)c1ccc(NN=Cc2ccccc2F)c([N+](=O)[O-])c1	-6	-1	24*	-19	1	10
Cc1ccc(-n2c(SCC(N)=O)nc(O)cc2=O)cc1	4	1	-1	4	1	-3
COCc1ccc(CN2CCCC(CCC(=O)NCc3ccc(C)o3)C2)o1 (stereo not given)	-7	1	3	-14	-1	8
C[C@H](CO)N1C[C@H](C)[C@@H](CN(C)S(=O)(=O)c2ccc(Cl)cc2)Oc2ccc(NS(=O)(=O)c3ccccc3)cc2CC1=O	10	3	9	-15	-4	2
COc1ncnc2c1ncn2CCCNCc1ccc2c(c1)OCO2	13	0	7	-18	0	-6
